Screening data deposited in PubChem BioAssay by Johns Hopkins Ion Channel Center.
MrgX1 antag – human MrgX1 receptor antagonism, primary screen | Q96LB2 | MRGX1-HEK293 calcium flux, Fluo-4, BAM8-22 antagonism; hits give low values | B-score at 10 µM | 310,000 compounds, 1.3% hits | AID 588676;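 active = calcium-response B-score plate-corrected more than 3 library SD below zero, starting fluorescence within 5 deviations, no agonist response on first addition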;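 also: peak minus trough fluorescence over baseline after final BAM8-22 challenge near maximal dose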
MrgX1 allo act – human MrgX1 positive allosteric modulation, primary screen. Q96LB2. MrgX1-HEK293, Fluo-4 calcium flux, FDSS; hits give high values. B-score at 10 µM. 310,000 compounds, 0.63% hits. AID 588675;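 active = plate-corrected calcium response at least 3 library SD above typical, normal starting fluorescence, not activating the receptor alone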;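 also: compound read alongside a low EC10 to EC30 dose of BAM8-22 agonist; peak minus trough fluorescence over baseline measured at the second addition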
RGS4 pot – potentiators or activators of RGS4 | AID 463111 | 310,000 compounds, 0.92% hits | HEK293 M3R/inducible RGS4, carbachol calcium flux Fluo4; hits give low values | B-score at 10 µM;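 active = B-score of the integrated calcium signal more than 4 SD below the library mean, with starting fluorescence not abnormally high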;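 also: negative B-score means reduced calcium response which marks RGS4 activation or potentiation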
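Reagent: ECmax carbachol challenge; Test system: M3R-expressing HEK293 line, RGS4 induced by doxycycline; Schedule: overnight RGS4 induction, 30 min dye load 37 °C, 20 min compound RT; Detection: calcium dye Fluo4 fluorescence; Read-out: Agonist-evoked peak-minus-minimum fluorescence over baseline, integrated ratio, B score.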
Kir21 inh – inhibitors of mouse Kir2.1 inward-rectifier potassium channel. P35561. HEK293-Kir2.1, FluxOR thallium flux fluorescence; hits give low values. B-score at 10 µM. 310,000 compounds, 0.85% hits. AID 1672;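 active = fluorescence ratio B-score at or below minus 3 SD of library scores, with starting-brightness B-score within 2 SD, cut at about -4.2 in these data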;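 also: channel flux triggered by added potassium and thallium sulfate stimulus; B-score of peak minus minimum fluorescence over baseline after thallium stimulus; more negative B-score means stronger Kir2.1 block with less thallium influx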
Target sequence (P35561 whole entry, looked up): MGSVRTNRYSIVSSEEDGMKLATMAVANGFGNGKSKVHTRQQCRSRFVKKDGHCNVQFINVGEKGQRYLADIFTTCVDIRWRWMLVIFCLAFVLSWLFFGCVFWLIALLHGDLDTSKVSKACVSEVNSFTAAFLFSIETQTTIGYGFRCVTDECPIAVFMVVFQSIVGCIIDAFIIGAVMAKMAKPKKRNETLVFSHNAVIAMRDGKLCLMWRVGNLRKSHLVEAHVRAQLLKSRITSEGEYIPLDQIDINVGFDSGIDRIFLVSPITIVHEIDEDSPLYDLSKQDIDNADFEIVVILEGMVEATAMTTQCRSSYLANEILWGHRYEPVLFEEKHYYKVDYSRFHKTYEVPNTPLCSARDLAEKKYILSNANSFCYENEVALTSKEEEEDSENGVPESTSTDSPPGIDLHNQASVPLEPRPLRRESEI
MrgX1 agonist – human MrgX1 receptor agonism, primary screen; 310,000 compounds, 0.44% hits; MrgX1-HEK293 cells, Fluo-4 calcium fluorescence, agonist mode; hits give high values; AID 588627; Q96LB2; B-score at 10 µM;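 active = calcium response B-score plate-corrected fluorescence ratio at least 3 library SD, with starting fluorescence B-score inside 5 SD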
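Material: MrgX1-expressing HEK293 cells / Dosing: compound as first of three additions / Incubation: overnight seeding, then 1 h dark dye loading / Signal: Fluo-4 NW calcium fluorescence / Evaluation: B-scored fluorescence response ratio / Benchmarks: positive and negative control wells on each plate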
RGS4 block – human RGS4 inhibition; P49798; HEK293 M3R/RGS4 inducible, Fluo-4 calcium flux; hits give high values; triggered by carbachol at its EC20; B-score at 10 µM; 310,000 compounds, 0.45% hits; AID 463165;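 active = B-score, a plate-corrected calcium signal, over three deviations above library mean, with baseline fluorescence within five deviations of library mean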;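 also: RGS4 expression induced by doxycycline in cells with stable M3 receptor; B-score is computed from the integrated fluorescence ratio over baseline after carbachol; higher B-score means a larger calcium signal and so more RGS4 inhibition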
Target sequence (P49798 whole entry, looked up): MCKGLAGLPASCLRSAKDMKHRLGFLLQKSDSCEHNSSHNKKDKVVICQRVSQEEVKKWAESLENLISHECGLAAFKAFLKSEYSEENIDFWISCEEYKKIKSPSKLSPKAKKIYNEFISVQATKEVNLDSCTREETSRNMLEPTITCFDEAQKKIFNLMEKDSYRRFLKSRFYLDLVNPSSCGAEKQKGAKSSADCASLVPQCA
RGS4 activ val – RGS4 activation, validation assay. shares compounds with RGS4 pot. HEK293 M3R/RGS4 inducible, carbachol calcium flux Fluo4. inhibition, % at 10 µM. 1,100 compounds, 89% hits;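 active = inhibition above 3 SD of the buffer control wells, cut at about 41% in these data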;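 also: signal is the integrated peak-minus-minimum Fluo4 fluorescence over baseline ratio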
RGS4 act ctr – activity in cells without induced RGS4 expression | shares compounds with RGS4 pot | HEK293 M3R non-induced RGS4, Fluo4 calcium flux; after carbachol challenge at its EC90 | inhibition, % at 10 µM | 1,100 compounds, 82% hits;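 active = inhibition exceeding 3 SD of buffer-only control wells, cut at about 26% in these data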;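 also: percent drop in integrated peak-minus-baseline over baseline Fluo4 ratio after carbachol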
The depositor's hits bear a star; i = inactive; / = no result given. The list is not random: actives were taken first. Their share in the collection is about 4.1%.

SMILES	MrgX1 antag	MrgX1 allo act	RGS4 pot	Kir21 inh	MrgX1 agonist	RGS4 block	RGS4 activ val	RGS4 act ctr
NCCOc1ccc(C2CCCCC2)cc1	i	i	i	-0.41	i	i	/	/
CNS(=O)(=O)c1cccc(C(=O)OCc2cc(Cl)cc3c2OCOC3)c1	i	i	-8.6*	-0.27	i	i	0	0
CCSc1nnc(NC(=O)C(NC(=O)c2ccc(Cl)cc2)C(C)C)s1 (stereo unspecified)	i	i	-9.4*	1.4	i	i	0	0
Cc1ccc(NC(=O)CN(C)C(=O)c2cc(-c3ccco3)nc3ccccc23)cc1	i	i	-8.3*	-1.6	i	i	61*	0
COc1ccc(C(N)=S)c(OC)c1	i	i	i	-0.04	i	i	/	/
CN1CCN(C2=Cc3ccccc3Sc3cc(F)ccc32)CC1	i	8.2*	-12*	-8.4*	i	i	92*	94*
CC(C)[C@H](NC(=O)c1ccccc1Cl)C(=O)OCc1cc([N+](=O)[O-])cc2c1OCOC2	i	i	i	0.5	i	i	/	/
Cc1cccc2c1Sc1ccc(Cl)cc1CC2N1CCNCC1 (stereo unspecified)	i	i	-7.6*	-4.2	i	i	93*	96*
CC[N+]1(C)CCC(=C2c3ccccc3CC(=O)c3sccc32)CC1 (stereo unspecified)	-6.7*	i	-11*	0.24	i	i	95*	84*
Cc1ccc(NC(=O)CSc2ccc3c(c2)OCCO3)c(O)c1	i	i	i	-1.1	i	i	/	/
CCCCc1nc2cc(C(=O)NCc3nccn3CC)ccc2o1	i	i	-9.1*	-0.93	i	i	92*	78*
C/C(=N\NC(=O)c1nn(C)c(C)c1Br)c1cccc(NC(=O)c2ccc(F)cc2)c1	i	i	i	1.8	i	i	/	/
COc1ccccc1C(=O)Nc1nc(-c2ccc3c(c2)OCCO3)cs1	i	i	-8.8*	-1.1	i	i	88*	62*
COC(=O)c1nn(-c2ccc(F)cc2)ccc1=O	i	i	i	1.2	i	i	/	/
CC1(C)NC(=O)N(CCCCOc2ccc(Cl)cc2)C1=O	i	i	i	1.9	i	i	/	/
CCSCc1nnc(SCC(=O)Nc2nccs2)n1CC	i	i	i	-2.5	i	i	/	/
COc1ccc(-c2oc3ncnc(NCCN4CCOCC4)c3c2-c2ccc(OC)cc2)cc1	i	i	-9.8*	1	i	i	88*	70*
CCc1nc(SCC(=O)N2CCCc3ccccc32)c2oc3ccccc3c2n1	i	i	-9.4*	0.26	i	i	90*	71*
COc1ccc(C(CNC(=O)c2ccc(Cl)c(NC(=O)c3cccs3)c2)N2CCCC2)cc1 (stereo unspecified)	i	i	-12*	0.02	i	i	89*	52*
CN1/C(=C\C(=O)Nc2ccc(Br)cc2)C(C)(C)c2ccccc21	i	i	-9.2*	1.6	i	i	92*	96*
COc1cccc(CN2CCN(C(c3ccccc3)c3ccccc3)CC2)c1O	i	i	-8.8*	-0.78	i	i	92*	75*
CCOC(=O)Nc1ccc2c(c1)N(C(=O)C(C)N1CCCC1)c1ccccc1CC2 (stereo unspecified)	i	i	-7.9*	-2.1	i	i	86*	84*
OC(C#CCN1CCCC1)(c1ccccc1)c1ccccc1	i	i	-7.6*	-1	i	i	94*	91*
C=CCc1ccc(OCCCCOc2ccc(C(=O)O)cc2)c(OC)c1	i	i	i	0.79	i	i	/	/
O=S(=O)(Nc1ccc(Cl)cc1)c1ccc(N2CCOCC2)c(NC(=S)NC2CC2)c1	i	i	-12*	0.71	i	i	0	0
SMILES	MrgX1 antag	MrgX1 allo act	RGS4 pot	Kir21 inh	MrgX1 agonist	RGS4 block	RGS4 activ val	RGS4 act ctr
COC(=O)C1=C(C)NC(=O)CC1c1ccc(C(=O)OC)cc1 (stereo unspecified)	i	i	i	-1.2	i	i	/	/
Cc1cccc(OCc2nnc(N)s2)c1	i	i	i	2.2	i	i	/	/
COc1ccc(Cn2c(O)cc(=O)[nH]c2=O)cc1	i	i	i	0.01	i	i	/	/
COc1ccc2c(c1)C=C([C@@H]1C[C@H]3CN(c4ccccc4)C(=O)[C@]34CCCN14)CO2	i	i	-10*	-1.2	i	i	70*	84*
CCOC(=O)C1CCCN(C(=O)c2ccc3nc(-c4cccc(OC)c4)oc3c2)C1 (stereo unspecified)	i	i	-8.7*	-0.84	i	i	54*	84*
Nc1n[nH]c(C2CC2)c1N=Nc1ccc(Cl)c(Cl)c1	i	i	i	0.61	i	i	/	/
Cc1ccc(C2=NOC(C)(c3nnc(-c4ccccc4)o3)C2)cc1 (stereo unspecified)	i	i	i	0.15	i	i	/	/
COc1cc(NC(=O)c2ccccc2Cl)c(OC)cc1NC(=O)CN1CCCCC1	i	i	i	-0.25	i	i	/	/
CCOC(=O)C1=C(Cc2ccc(Cl)cc2)C(=O)c2ccccc2C1=O	-4.5*	i	-9.3*	0.05	i	i	86*	30*
CCOc1ccc2[nH]c3c(N4CCc5ccccc5C4)ncnc3c2c1	i	i	-8.5*	1.1	i	i	94*	72*
Cc1cc(C)cc(-n2ncc3c2CCCC3NC(=O)CCN2CCCC2=O)c1 (stereo unspecified)	i	i	i	-0.71	i	i	/	/
Cc1nnc(SCc2cc([N+](=O)[O-])cc3c2OCOC3)[nH]c1=O	i	i	i	0.04	i	i	/	/
CCOC(=O)c1sc(NS(=O)(=O)c2ccccc2)nc1C	i	i	i	-0.05	i	i	/	/
Cc1csc(NC(=O)c2cc(-c3ccccc3)nc3ccccc23)n1	i	i	-7.8*	0.28	i	i	86*	43*
COC(=O)Nc1c(-c2ccccc2)nc2ccc(C)cn12	i	i	i	-0.93	i	i	/	/
